Test results taken from ChEMBL document CHEMBL1909525, “Synthesis and anticonvulsant activity of novel 2,6-diketopiperazine derivatives. Part 1: perhydropyrrole[1,2-a]pyrazines” (Eur J Med Chem, 2011).
The source made the active and inactive calls. The rule behind the calls is not given here.

Experiments:
Mus musculus [1] = experiment: Anticonvulsant activity in albino Carworth Farms No.1 mouse assessed as protection against subcutaneous metrazol-induced seizure at 300 mg/kg, ip after 0.5 hrs; assay type: functional, organism-based; parameters: dose 300 mg/kg
Outline: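 Mouse scMET test. Compound given i.p. (30, 100 or 300 mg/kg) in 0.5% methylcellulose. Pentylenetetrazole 85 mg/kg (CD97) given s.c. at 0.5 or 4 h, then mice observed for 30 min. Protection is absence of clonic spasms; scored as protected/tested.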

Mus musculus [2] = experiment: Anticonvulsant activity in albino Carworth Farms No.1 mouse assessed as protection against electric-current for 3 secs-induced seizure at 100 mg/kg, ip after 4 hrs by 6Hz minimal clonic seizure test; assay type: functional, organism-based; parameters: dose 100 mg/kg
Outline: (§1)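 6 Hz psychomotor seizure test in mice. Compound given i.p. as a suspension in 0.5% methylcellulose. Corneal stimulation at 32 mA, 0.2-ms monopolar rectangular pulses at 6 Hz for 3 s, from a constant-current device. Tests run 0.25–4 h after dosing. A mouse counted as protected if it resumed normal exploratory behaviour within 10 s; scored as protected/tested.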

Rattus norvegicus [3] = experiment: Anticonvulsant activity in po dosed albino Sprague-Dawley rat assessed as protection against maximal electroshock-induced seizure after 0.25 hrs; assay type: functional
Outline: (§2)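 Rats dosed orally, compound in 0.5% methylcellulose. MES at 150 mA, 60 Hz, 0.2 s; scMET with pentylenetetrazole 70 mg/kg s.c. plus 30 min observation; rotorod for toxicity.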

Mus musculus [4] = experiment: Anticonvulsant activity in albino Carworth Farms No.1 mouse assessed as protection against electric-current for 3 secs-induced seizure at 75 mg/kg, ip after 0.25 hrs by 6Hz minimal clonic seizure test; assay type: functional, organism-based; parameters: dose 75 mg/kg; outline: as §1
Rattus norvegicus [5] = experiment: Anticonvulsant activity in po dosed albino Sprague-Dawley rat assessed as protection against subcutaneous metrazol-induced seizure after 0.25 hrs; assay type: functional; outline: as §2
Mus musculus [6] = experiment: Anticonvulsant activity in albino Carworth Farms No.1 mouse assessed as protection against maximal electroshock-induced seizure at 30 mg/kg, ip after 4 hrs; assay type: functional, organism-based; parameters: dose 30 mg/kg
Outline: (§3)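 Mouse MES test with compound given i.p. (30, 100 or 300 mg/kg) in 0.5% methylcellulose; tested at 0.5 and 4 h. Corneal stimulus of 50 mA at 60 Hz for 0.2 s, electrodes primed with 0.5% butacaine in 0.9% NaCl. Protection is abolition of hindlimb tonic extension; scored as protected/tested.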

Mus musculus [7] = experiment: Toxicity in albino Carworth Farms No.1 mouse assessed as sedation at 300 mg/kg, ip after 0.5 hrs by rotarod test; assay type: organism-based; parameters: dose 300 mg/kg, route intraperitoneal; conditions: in vivo
Outline: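 Mice (18–25 g) were given 30, 100 or 300 mg/kg i.p. in 0.5% (v/v) aqueous methylcellulose. Neurotoxicity was checked on a 6 r.p.m. rotorod 30 min and 4 h after dosing and scored as inability to keep equilibrium. Death following tonic extension and sedation were recorded as observations (number of animals/number tested).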

Rattus norvegicus [8] = experiment: Toxicity in albino Sprague-Dawley rat pilocarpine-induced status epilepticus model assessed as change in body weight in non-protected rat at 130 mg/kg, ip measured after 24 hrs of time from first stage 3 seizures; assay type: organism-based; parameters: dose 130 mg/kg, route intraperitoneal; conditions: in vivo
Outline: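 Male albino Sprague-Dawley rats (150–180 g) received compound i.p., then a pilocarpine challenge immediately (0 min) or 30 min after treatment. The outcome was protection or no protection from seizures, scored as number protected/number tested. Average body weight change (g) ± S.E.M. was reported separately for protected and non-protected rats.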

[9] = Neurotoxicity in ip dosed albino Carworth Farms No.1 mouse assessed as motor impairment after 0.25 hrs by rotarod test; assay type: toxicity, organism-based; conditions: Carworth Farms No.1 (albino), in vivo
Outline: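 Mouse quantification at the time of peak effect, compound given i.p. in 0.5% methylcellulose. Groups of at least eight mice received varied doses until at least two points fell between 100 and 0% response. PI = TD50/ED50 MES.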

Rattus norvegicus [10] = species on record: Rattus norvegicus; experiment: Activation of voltage-gated sodium channel in Wistar rat cerebral prefrontal coronal slices assessed as increase of 0.1 Hz current-induced current amplitude at 100 uM after 5 mins by whole cell voltage clamp method
Outline: (§4)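 Whole-cell voltage clamp on mechanically dispersed mPFC cells from coronal prefrontal slices of 3-week-old male Wistar rats. Bath: TEA-OH 90, NaCl 30, HEPES 10, MgCl2 2, CaCl2 2, glucose 15 mM, pH 7.4. Na+ currents evoked at 0.1 Hz by a step to -20 mV (30 ms) after a -100 mV prepulse (1000 ms). Amplitude compared before and after 5 min compound application; n = 3.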

Rattus norvegicus [11] = experiment: Anticonvulsant activity in albino Sprague-Dawley rat assessed as protection against pilocarpine-induced status epilepticus at 65 mg/kg, ip measured after time from first stage 3 seizures; assay type: functional, organism-based; parameters: dose 65 mg/kg
Outline: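 Male albino Sprague-Dawley rats, 150–180 g. Compound given i.p., then a challenge dose of pilocarpine at 0 min or at 30 min. Outcome scored as protection or no protection from seizures (protected/tested), with body weight change recorded.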

Mus musculus [12] = experiment: Anticonvulsant activity in albino Carworth Farms No.1 mouse assessed as protection against electric-current for 3 secs-induced seizure at 100 mg/kg, ip after 2 hrs by 6Hz minimal clonic seizure test; assay type: functional, organism-based; parameters: dose 100 mg/kg; outline: as §1
Mus musculus [13] = experiment: Anticonvulsant activity in albino Carworth Farms No.1 mouse assessed as protection against electric-current for 3 secs-induced seizure at 75 mg/kg, ip after 2 hrs by 6Hz minimal clonic seizure test; assay type: functional, organism-based; parameters: dose 75 mg/kg; outline: as §1
Mus musculus [14] = experiment: Anticonvulsant activity in albino Carworth Farms No.1 mouse assessed as protection against electric-current for 3 secs-induced seizure at 75 mg/kg, ip after 0.5 hrs by 6Hz minimal clonic seizure test; assay type: functional, organism-based; parameters: dose 75 mg/kg; outline: as §1
Mus musculus [15] = experiment: Anticonvulsant activity in albino Carworth Farms No.1 mouse assessed as protection against electric-current for 3 secs-induced seizure at 100 mg/kg, ip after 0.5 hrs by 6Hz minimal clonic seizure test; assay type: functional; outline: as §1
Mus musculus [16] = experiment: Anticonvulsant activity in albino Carworth Farms No.1 mouse assessed as protection against maximal electroshock-induced seizure at 100 mg/kg, ip after 4 hrs; assay type: functional, organism-based; parameters: dose 100 mg/kg; outline: as §3
Mus musculus [17] = experiment: Anticonvulsant activity in albino Carworth Farms No.1 mouse assessed as protection against electric-current for 3 secs-induced seizure at 100 mg/kg, ip after 0.25 hrs by 6Hz minimal clonic seizure test; assay type: functional, organism-based; parameters: dose 100 mg/kg; outline: as §1
Mus musculus [18] = experiment: Anticonvulsant activity in ip dosed albino Carworth Farms No.1 mouse assessed as protection against electric-current for 3 secs-induced seizure after 0.25 hrs by 6Hz minimal clonic seizure test; assay type: functional; conditions: albino Carworth Farms No.1, ip
Rattus norvegicus [19] = species on record: Rattus norvegicus; experiment: Activation of voltage-gated sodium channel in Wistar rat cerebral prefrontal coronal slices assessed as increase of 0.1 Hz current-induced current amplitude at 10 uM after 5 mins by whole cell voltage clamp method; outline: as §4
Mus musculus [20] = experiment: Anticonvulsant activity in ip dosed albino Carworth Farms No.1 mouse assessed as time needs to show peak effect for protection against maximal electroshock-induced seizure; assay type: functional
Mus musculus [21] = experiment: Neurotoxicity in albino Carworth Farms No.1 mouse assessed as motor impairment at 30 mg/kg, ip after 0.5 hrs by rotarod test; assay type: toxicity, organism-based; parameters: dose 30 mg/kg, route intraperitoneal; conditions: in vivo
Outline: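 Rotorod neurotoxicity in mice at 6 r.p.m. Compound given i.p. (30, 100, 300 mg/kg) in 0.5% methylcellulose; tested at 30 min and 4 h. Impairment is inability to keep equilibrium on the rod for a given time; scored as impaired/tested.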

Rattus norvegicus [22] = experiment: Anticonvulsant activity in po dosed albino Sprague-Dawley rat assessed as time needs to show peak effect for protection against maximal electroshock-induced seizure after 0.25 hrs; assay type: functional; outline: as §2

O=C1NC(=O)[C@@H]2CCCN2[C@H]1c1ccccc1
Activity (Mus musculus [1]): inactive | Activity (Mus musculus [2]): inactive | ED50 (Rattus norvegicus [3]): 39.7 mg/kg | Activity (Mus musculus [4]): Active | ED50 (Rattus norvegicus [5]): 114 mg/kg | Activity (Mus musculus [6]): inactive | Activity (Mus musculus [7]): Toxic | Activity (Rattus norvegicus [8]): -22.5 g | TD50 at 0.25 h [9]: 122 mg/kg | Activity (Rattus norvegicus [10]): 8.4% | Activity (Rattus norvegicus [11]): Active | Activity (Mus musculus [12]): inactive | Activity (Mus musculus [13]): inactive | Activity (Mus musculus [14]): Active | Activity (Mus musculus [15]): inactive | Activity (Mus musculus [16]): inactive | Activity (Mus musculus [17]): Active | ED50 (Mus musculus [18]): 9.93 mg/kg | Activity (Rattus norvegicus [19]): 3% | Time (Mus musculus [20]): 0.25 h | Activity (Mus musculus [21]): Non-toxic | Time (Rattus norvegicus [22]): 0.25 h
